Source: ChEMBL document CHEMBL1157725 (Bioorg Med Chem, 2010)

How the values were obtained:
[1] = tested on: MDA-MB-435; experiment: Growth inhibition of human MDA-MB-435 cells after 48 hrs by SRB assay; format: functional; conditions: MDA-MB-435, 48 h
Procedure, shortened: (§1)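 This is the NCI cell-line panel. Cells are exposed for 48 h to five concentrations in 10-fold serial dilution. Growth is read by the SRB protein assay, and GI₅₀ is calculated from log dose–response curves.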

[2] = tested on: A549; experiment: Growth inhibition of human A549 cells after 48 hrs by SRB assay; format: functional; conditions: A549, 48 h
[3] = tested on: ACHN; experiment: Growth inhibition of human ACHN cells after 48 hrs by SRB assay; format: functional; procedure, shortened: as §1
[4] = tested on: MCF7; experiment: Growth inhibition of human MCF7 cells after 48 hrs by SRB assay; format: functional; conditions: MCF7, 48 h; procedure, shortened: as §1
[5] = tested on: TK-10; experiment: Growth inhibition of human TK10 cells after 48 hrs by SRB assay; format: functional; conditions: TK-10, 48 h
Procedure, shortened: (§2)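 NCI human tumor cell line panel. Cells exposed for 48 h to five concentrations in a 10-fold serial dilution. Growth inhibition read as total cell protein by sulforhodamine B staining. GI50 calculated from log dose–response curves.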

[6] = tested on: IGROV-1; experiment: Growth inhibition of human IGROV1 cells after 48 hrs by SRB assay; format: functional; conditions: IGROV-1, 48 h; procedure, shortened: as §1
[7] = tested on: NCI-H322M; experiment: Growth inhibition of human NCI-H322M cells after 48 hrs by SRB assay; format: functional
[8] = tested on: K562; experiment: Growth inhibition of human K562 cells after 48 hrs by SRB assay; format: functional; conditions: K562, 48 h
[9] = tested on: SF-268; experiment: Growth inhibition of human SF268 cells after 48 hrs by SRB assay; format: functional; conditions: SF-268, 48 h; procedure, shortened: as §1
[10] = tested on: SK-OV-3; experiment: Growth inhibition of human SKOV3 cells after 48 hrs by SRB assay; format: functional; conditions: SK-OV-3, 48 h; procedure, shortened: as §2
[11] = tested on: EKVX; experiment: Growth inhibition of human EKVX cells after 48 hrs by SRB assay; format: functional
[12] = tested on: CAKI-1; experiment: Growth inhibition of human Caki1 cells after 48 hrs by SRB assay; format: functional; conditions: CAKI-1, 48 h; procedure, shortened: as §1
[13] = tested on: OVCAR-3; experiment: Growth inhibition of human OVCAR-3 cells after 48 hrs by SRB assay; format: functional; conditions: OVCAR-3, 48 h; procedure, shortened: as §1
[14] = tested on: NCI-H226; experiment: Growth inhibition of human NCI-H226 cells after 48 hrs by SRB assay; format: functional; conditions: NCI-H226, 48 h
[15] = tested on: MCF7; experiment: Antiproliferative activity against human MCF7 cells after 24 hrs by SRB assay; format: functional, cell-based; conditions: MCF7, 24 h
Procedure, shortened: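 MCF-7 cells are grown for 24 h with or without drug, then for a further 48 h. Total cell protein is measured by sulforhodamine B staining, and the IC₅₀ is derived from it.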

[16] = tested on: MDA-MB-231; experiment: Growth inhibition of human MDA-MB-231 cells after 48 hrs by SRB assay; format: functional; conditions: MDA-MB-231, 48 h; procedure, shortened: as §1
[17] = tested on: MOLT-4; experiment: Growth inhibition of human MOLT4 cells after 48 hrs by SRB assay; format: functional; conditions: MOLT-4, 48 h
[18] = Displacement of [3H]colchicine from tubulin at 50 uM by turbidimetry; conditions: in the assay text read “by DEAE-cellulose filter method” for “by turbidimetry”
Procedure, shortened: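 Binding of [³H]colchicine to tubulin (1.0 µM, 0.1 mg/mL) is measured by the DEAE-cellulose filter method. The radioligand is at 5.0 µM and test agents at 5 or 50 µM. Each is run in triplicate.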

[19] = tested on: SK-MEL-2; experiment: Growth inhibition of human SK-MEL-2 cells after 48 hrs by SRB assay; format: functional; conditions: SK-MEL-2, 48 h; procedure, shortened: as §2
[20] = tested on: NCI-H522; experiment: Growth inhibition of human NCI-H522 cells after 48 hrs by SRB assay; format: functional; conditions: NCI-H522, 48 h
[21] = tested on: NCI/ADR-RES; experiment: Growth inhibition of human NCI/ADR-RES cells after 48 hrs by SRB assay; format: functional; procedure, shortened: as §1
[22] = tested on: CCRF-CEM; experiment: Growth inhibition of human CCRF-CEM cells after 48 hrs by SRB assay; format: functional
[23] = tested on: UACC-62; experiment: Growth inhibition of human UACC62 cells after 48 hrs by SRB assay; format: functional; conditions: UACC-62, 48 h; procedure, shortened: as §2
[24] = tested on: RXF 393; experiment: Growth inhibition of human RXF393 cells after 48 hrs by SRB assay; format: functional; conditions: RXF 393, 48 h; procedure, shortened: as §1
[25] = tested on: 786-0; experiment: Growth inhibition of human 786-0 cells after 48 hrs by SRB assay; format: functional; conditions: 786-0, 48 h; procedure, shortened: as §1
[26] = tested on: UO-31; experiment: Growth inhibition of human UO31 cells after 48 hrs by SRB assay; format: functional; conditions: UO-31, 48 h; procedure, shortened: as §2
[27] = tested on: HCT-15; experiment: Growth inhibition of human HCT15 cells after 48 hrs by SRB assay; format: functional; conditions: HCT-15, 48 h
[28] = tested on: HCC 2998; experiment: Growth inhibition of human HCC2998 cells after 48 hrs by SRB assay; format: functional; conditions: HCC 2998, 48 h
[29] = tested on: Malme-3M; experiment: Growth inhibition of human MALME-3M cells after 48 hrs by SRB assay; format: functional; procedure, shortened: as §1
[30] = tested on: COLO 205; experiment: Growth inhibition of human COLO205 cells after 48 hrs by SRB assay; format: functional; conditions: COLO 205, 48 h
[31] = Inhibition of tubulin in rat A10 cells assessed as induction of cellular microtubule disassembly after 18 hrs by indirect immunofluorescence technique; format: cell-based; conditions: A10, 18 h
Procedure, shortened: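 A-10 cells plated on glass coverslips and treated with compound at varying concentrations for 18 h. After fixation, microtubules immunostained with a β-tubulin antibody (indirect immunofluorescence) and nuclei stained with DAPI. Read by fluorescence microscopy. Percentage of cellular microtubule loss estimated visually across the concentration range.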

[32] = tested on: DU-145; experiment: Growth inhibition of human DU145 cells after 48 hrs by SRB assay; format: functional; conditions: DU-145, 48 h; procedure, shortened: as §1
[33] = tested on: SK-MEL-5; experiment: Growth inhibition of human SK-MEL-5 cells after 48 hrs by SRB assay; format: functional; conditions: SK-MEL-5, 48 h; procedure, shortened: as §2

GI50 [1]: 1950 nM
GI50 [2]: 450 nM
GI50 [3]: 520 nM
GI50 [4]: 34 nM
GI50 [7]: 8440 nM
GI50 [8]: 3460 nM
GI50 [10]: < 10 nM
GI50 [13]: 2080 nM
GI50 [14]: 4140 nM
IC50 [15]: 900 nM
GI50 [16]: 110 nM
GI50 [17]: 3600 nM
inhibition [18]: 56%
GI50 [19]: 3330 nM
GI50 [20]: 200 nM
GI50 [22]: 2390 nM
GI50 [25]: 390 nM
GI50 [27]: < 10 nM
GI50 [28]: 410 nM
GI50 [30]: 2200 nM
EC50 [31]: 16500 nM
GI50 [32]: 50 nM
GI50 [33]: 310 nM
SMILES: COc1ccc(/C=C/C(=O)c2cc(OC)c(OC)c(OC)c2)cc1B(O)O
GI50 [5]: 20900 nM
GI50 [6]: 88 nM
GI50 [9]: 800 nM
GI50 [11]: 1310 nM
GI50 [12]: 6390 nM
GI50 [21]: 50 nM
GI50 [23]: 34 nM
GI50 [24]: 390 nM
GI50 [26]: 320 nM
GI50 [29]: 5490 nM
